ChEMBL document CHEMBL1137412, “Molecular tongs containing amino acid mimetic fragments: new inhibitors of wild-type and mutated HIV-1 protease dimerization” (J Med Chem, 2006)
Blank lines part the entries; values can stand above or below the compound they belong to.

Columns and labels:
[1] = target: T1, Human immunodeficiency virus type 1 protease (Human immunodeficiency virus 1, UniProt Q72874); assay: Inhibition of wild type HIV1 protease dimerization
Procedure, shortened: (§1)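 Recombinant HIV-1 protease (wild-type or mutant) assayed fluorometrically with substrate DABCYL-γ-abu-Ser-Gln-Asn-Tyr-Pro-Ile-Val-Gln-EDANS (emission 490 nm). Conditions: 100 mM sodium acetate, 1 mM EDTA, 1 M NaCl, pH 4.7, 30 °C, 3% v/v DMSO final. Typically 7.5 nM enzyme and 5.2 µM substrate.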

[2] = target: Human immunodeficiency virus type 1 protease (Human immunodeficiency virus 1, UniProt Q72874, D30N); assay: Inhibition of dimerization of HIV1 protease D30N mutant; procedure, shortened: as §1
[3] = target: T1, Human immunodeficiency virus type 1 protease; assay: Inhibition of dimerization of HIV1 protease […] mutant; procedure, shortened: as §1
[4] = target: Human immunodeficiency virus type 1 protease (Human immunodeficiency virus 1, UniProt Q72874, V82A); assay: Inhibition of dimerization of HIV1 protease V82A mutant; procedure, shortened: as §1
[5] = target: Human immunodeficiency virus type 1 protease (Human immunodeficiency virus 1, UniProt Q72874, G48V/L90M); assay: Inhibition of dimerization of HIV1 protease G48V/L90M mutant; procedure, shortened: as §1
[6] = target: T1, Human immunodeficiency virus type 1 protease; assay: Inhibition of dimerization of HIV1 protease MDR-HM mutant; procedure, shortened: as §1
[7] = target: T1, Human immunodeficiency virus type 1 protease; assay: Inhibition of dimerization of HIV1 protease ANAM-11 mutant; procedure, shortened: as §1
[8] = Stability in presence of 20% fetal calf serum; format: ADME; conditions: cattle
Procedure, shortened: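 Compound incubated in RPMI medium containing 20% fetal calf serum at 37 °C for up to 2 days. Incubation stopped with ethanol, mixture chilled to 4 °C and centrifuged, and clear supernatant analysed by RP-HPLC. Half-life from least-squares linear regression of log[I] versus time, using at least five points.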

[9] = target: T1, Human immunodeficiency virus type 1 protease; assay: Inhibition of wild type HIV1 protease; procedure, shortened: as §1
[10] = target: Human immunodeficiency virus type 1 protease (Human immunodeficiency virus 1) (UniProt Q72874); assay: Inhibition of wild type HIV1 protease at 5 uM
Procedure, shortened: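 Recombinant wild-type HIV-1 protease (7.5 nM) was run with fluorogenic substrate DABCYL-γ-abu-Ser-Gln-Asn-Tyr-Pro-Ile-Val-Gln-EDANS (5.2 µM) in 100 mM sodium acetate, 1 mM EDTA, 1 M NaCl, pH 4.7, 30 °C. DMSO was kept at 3% v/v final. Emission was read at 490 nm. Percent inhibition was measured at 5 µM compound.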

[11] = target: Human immunodeficiency virus type 1 protease (Human immunodeficiency virus 1) (UniProt Q72874); assay: Inhibition of wild type HIV1 protease dimerization at 5 uM

SMILES: COC(=O)[C@@H](NC(=O)[C@@H](CC(C)C)NC(=O)[C@@H](NC(=O)CCCOc1ccc2ccc(OCCCC(=O)NC(C(=O)Nc3cccn(CC(N)=O)c3=O)C(C)C)cc2c1)C(C)C)C(C)C (some centres undefined)
Ki [1]: 400 nM | Ki [2]: 500 nM | Ki [3]: 100 nM | Ki [4]: 240 nM | Ki [5]: 500 nM | Ki [6]: 4800 nM | Ki [7]: 200 nM

half-life [8]: 28 h
SMILES: COC(=O)[C@@H](NC(=O)[C@H](CC(C)C)NC(=O)[C@@H](NC(=O)CCCOc1ccc2ccc(OCCCC(=O)N[C@H](C(=O)N[C@@H](CC(C)C)C(=O)N[C@H](C(=O)OC)C(C)C)C(C)C)cc2c1)C(C)C)C(C)C

SMILES: COC(=O)[C@@H](NC(=O)[C@H](CC(C)C)NC(=O)[C@@H](NC(=O)CCCOc1ccc2ccc(OCCCC(=O)N[C@H](C(=O)NNC(=O)c3cc(NC(C)=O)ccc3OC)C(C)C)cc2c1)C(C)C)C(C)C
Ki [1]: 200 nM

SMILES: COC(=O)[C@@H](NC(=O)[C@@H](CC(C)C)NC(=O)[C@@H](NC(=O)CCCOc1ccc2ccc(OCCCC(=O)Nc3ccc(C)n(CC(=O)Nc4ccc(C)n(CC(=O)OC(C)(C)C)c4=O)c3=O)cc2c1)C(C)C)C(C)C
Ki [9]: 8400 nM

SMILES: CC[C@H](C)[C@H](NC(=O)Cn1c(C)ccc(NC(=O)CCCOc2ccc3ccc(OCCCC(=O)N[C@H](C(=O)N[C@H](CC(C)C)C(=O)N[C@H](C(=O)OC)C(C)C)C(C)C)cc3c2)c1=O)C(=O)N[C@H](C(N)=O)[C@@H](C)O
Ki [9]: 9700 nM

inhibition [10]: 28% | inhibition [11]: 28%
SMILES: COC(=O)[C@@H](NC(=O)[C@H](CC(C)C)NC(=O)[C@@H](NC(=O)CCCOc1ccc2ccc(OCCCC(=O)NNC(=O)c3cc(N)ccc3OC)cc2c1)C(C)C)C(C)C

SMILES: COC(=O)[C@@H](NC(=O)[C@H](CC(C)C)NC(=O)[C@@H](NC(=O)CCCOc1ccc2ccc(OCCCC(=O)N[C@H](C(=O)Nc3cccn(CC(N)=O)c3=O)C(C)C)cc2c1)C(C)C)C(C)C
half-life [8]: 41 h
